# Test results published in ChEMBL document CHEMBL1158586, “Hypopigmentary action of dihydropyranocoumarin D2, a decursin derivative, as a MITF-degrading agent” (J Nat Prod, 2010).
# The source made the active and inactive calls. The rule behind the calls is not given here.
# What was measured:
# [1] = target: T1, Tyrosinase (Mus musculus) (UniProt P11344); test: Inhibition of tyrosinase activity in mouse Mel-Ab cells assessed as inhibition of melanogenesis at 1 to 100 uM by ELISA
# T1 sequence (whole entry): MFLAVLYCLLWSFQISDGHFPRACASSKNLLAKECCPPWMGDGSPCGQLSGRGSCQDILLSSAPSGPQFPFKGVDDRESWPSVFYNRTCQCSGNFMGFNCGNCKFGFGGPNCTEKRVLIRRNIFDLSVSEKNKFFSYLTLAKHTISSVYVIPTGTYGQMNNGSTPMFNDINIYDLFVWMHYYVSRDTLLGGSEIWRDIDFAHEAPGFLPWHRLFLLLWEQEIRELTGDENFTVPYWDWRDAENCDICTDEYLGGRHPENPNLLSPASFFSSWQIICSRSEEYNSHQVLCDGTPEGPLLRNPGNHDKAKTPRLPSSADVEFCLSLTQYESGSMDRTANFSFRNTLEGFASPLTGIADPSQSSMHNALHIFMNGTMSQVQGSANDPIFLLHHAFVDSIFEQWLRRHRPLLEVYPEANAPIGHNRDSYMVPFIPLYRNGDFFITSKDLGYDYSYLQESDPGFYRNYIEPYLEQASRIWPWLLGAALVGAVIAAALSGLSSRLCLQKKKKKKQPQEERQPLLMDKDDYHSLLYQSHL
# [2] = system: Mel-Ab; test: Reduction of MITF level in 24 hrs serum starved mouse Mel-Ab cells at 50 uM measured after 24 to 72 mins by Western blot analysis; type: functional; conditions: in the assay text read “24 to 72 hrs” for “24 to 72 mins”
# Method in brief: (§1)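 Mel-Ab cells cultured 24–72 h with 50 µM. Whole-cell lysates (10 µg protein/lane) analysed by Western blot for MITF and tyrosinase, with actin as loading control.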
# [3] = system: Mel-Ab; test: Inhibition of melanin synthesis in mouse Mel-Ab cells assessed as reduction in melanin synthesis at 1 to 100 uM after 4 hrs by phase-contrast microscopy; type: functional, cell-based; conditions: in the assay text read “4 days” for “4 hrs”
# Method in brief: (§2)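 Mel-Ab melanocytes in TPA/CT-supplemented DMEM given 1–100 µM for four days. Cells photographed under phase contrast. Pellets then dissolved in 1 N NaOH, 100 °C, 30 min, spun 16000g for 20 min, supernatant OD read at 400 nm. Mean ± SD of three replicate experiments, compared with untreated control.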
# [4] = system: Mel-Ab; test: Reduction of MITF level in 24 hrs serum starved mouse Mel-Ab cells […] measured after 3 hrs followed by MG132 proteasome inhibitor for 1 hr by Western blot analysis; type: functional
# Method in brief: (§3)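 After serum starvation, Mel-Ab cells pretreated 1 h with 25 µg/mL cycloheximide, then 1 h with 25 µM MG132 and/or 100 µM chloroquine, then 3 h with 50 µM compound. MITF detected by Western blot of whole-cell lysates.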
# [5] = Inhibition of melanin synthesis in mouse Mel-Ab cells assessed as reduction in melanin synthesis at 50 uM after 4 hrs by phase-contrast microscopy in presence of PD-98059 ERK pathway inhibitor; type: functional, cell-based; conditions: in the assay text read “4 days” for “4 hrs”
# Method in brief: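 Mel-Ab cells pretreated 1 h with 20 µM PD98059, then cultured four days with 50 µM compound. Phase-contrast photography, then melanin read as OD 400 nm after dissolving pellets in 1 N NaOH at 100 °C. Triplicate determinations, mean ± SD.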
# [6] = system: Mel-Ab; test: Reduction of tyrosinase protein level in 24 hrs serum starved mouse Mel-Ab cells at 50 uM measured after 24 to 72 mins by Western blot analysis; type: functional; conditions: in the assay text read “24 to 72 hrs” for “24 to 72 mins”
# Method in brief: as §1
# [7] = system: Mel-Ab; test: Reduction of MITF level in 24 hrs serum starved mouse Mel-Ab cells at 25 ug/ml measured after 3 hrs followed by MG132/chloroquine for 1 hr by Western blot analysis; type: functional; conditions: 50 uM, in the assay text read “50 uM” for “25 ug/ml”
# Method in brief: as §3
# [8] = system: Mel-Ab; test: Cytotoxicity against mouse Mel-Ab cells at 1 to 100 uM after 24 hrs by crystal violet assay; type: functional, cell-based
# Method in brief: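 Mel-Ab (spontaneously immortalized mouse melanocytes; DMEM, 10% FBS, 100 nM TPA, 1 nM CT, 37 °C, 5% CO2) exposed 24 h to 1, 10, 50, 100 µM. Crystal violet staining (0.1% in 10% ethanol, 5 min, room temperature), four water rinses, dye extracted with 95% ethanol, absorbance read at 590 nm.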
# [9] = target: T2, Microphthalmia-associated transcription factor (Mus musculus) (UniProt Q08874); test: Down regulation of MITF activity in 24 hrs serum starved mouse Mel-Ab cells at 50 uM measured after 60 to 360 mins by Western blot analysis; type: cell-based
# T2 sequence (whole entry): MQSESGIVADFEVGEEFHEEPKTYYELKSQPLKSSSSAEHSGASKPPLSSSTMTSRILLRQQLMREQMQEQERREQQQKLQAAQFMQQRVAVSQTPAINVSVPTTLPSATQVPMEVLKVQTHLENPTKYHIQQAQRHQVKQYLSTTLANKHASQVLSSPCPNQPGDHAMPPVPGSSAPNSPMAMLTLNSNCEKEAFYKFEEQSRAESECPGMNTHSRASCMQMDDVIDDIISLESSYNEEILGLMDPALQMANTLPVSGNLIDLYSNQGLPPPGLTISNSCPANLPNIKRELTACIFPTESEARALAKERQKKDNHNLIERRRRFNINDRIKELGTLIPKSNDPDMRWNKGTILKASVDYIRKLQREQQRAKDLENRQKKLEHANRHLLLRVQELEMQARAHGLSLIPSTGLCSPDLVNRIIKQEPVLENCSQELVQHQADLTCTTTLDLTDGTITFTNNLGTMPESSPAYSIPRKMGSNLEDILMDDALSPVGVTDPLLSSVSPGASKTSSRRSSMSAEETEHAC
# Method in brief: (§4)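 Mel-Ab cells serum-starved 24 h, then given 50 µM for the indicated times up to 360 min. Whole-cell lysates run at 10 µg protein per lane by SDS-PAGE and blotted on PVDF. Probed with 1:1000 antibodies to phospho-ERK, phospho-Akt, MITF and tyrosinase; actin served as loading control.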
# [10] = system: Mel-Ab; test: Inhibition of melanin synthesis in mouse Mel-Ab cells assessed as in melanin content after 4 hrs by ELISA; type: functional, cell-based; conditions: in the assay text read “4 days” for “4 hrs”
# Method in brief: as §2
# [11] = system: Mel-Ab; test: Induction of ERK activity in 24 hrs serum starved mouse Mel-Ab cells at 50 uM by Western blot analysis; type: cell-based
# Method in brief: as §4
# [12] = system: Mel-Ab; test: Reduction of MITF level in 24 hrs serum starved mouse Mel-Ab cells […] measured after 3 hrs followed by chloroquine lysosomal proteolysis inhibitor for 1 hr by Western blot analysis; type: functional
# Method in brief: as §3
# [13] = system: Mel-Ab; test: Induction of ERK activity in 24 hrs serum starved mouse Mel-Ab cells at 50 uM by Western blot analysis in presence of PD-98059; type: cell-based
# [14] = system: Mel-Ab; test: Reduction of MITF level in 24 hrs serum starved mouse Mel-Ab cells at 50 uM measured after 3 hrs by Western blot analysis in presence of PD-98059
smiles,measurement,setting,value
CC1(C)Oc2cc3oc(=O)ccc3cc2C[C@@H]1OC(=O)/C=C/c1ccccc1,Activity,[1],Active
same,Activity,[2],Active
same,Activity,[3],Active
same,Activity,[4],inactive
same,Activity,[5],inactive
same,Activity,[6],Active
same,Activity,[7],Active
same,Activity,[8],inactive
same,Activity,[9],Active
same,Activity,[10],Dose-dependent effect
same,Activity,[11],Active
same,Activity,[12],inactive
same,Activity,[13],inactive
same,Activity,[14],inactive
